# Assay results taken from ChEMBL document CHEMBL1208768, “Synthesis, selective anti-Helicobacter pylori activity, and cytotoxicity of novel N-substituted-2-oxo-2H-1-benzopyran-3-carboxamides” (Bioorg Med Chem Lett, 2010).
# Calls of active or inactive are those of the source. The calls are words filed in the database; no cut-off is given here.
# Legend:
# Staphylococcus aureus = assay: Antibacterial activity against Staphylococcus aureus after 18 to 22 hrs by broth microdilution method; type: functional
# How it was run: (§1)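 Clinical respiratory-tract isolates from patients, subcultured for purity and identified conventionally. Broth microdilution per NCCLS in Mueller–Hinton II broth; each plate had growth controls (bacteria, no compound) and medium-only controls. Incubation 18–22 h at 35 °C. MIC taken as the lowest concentration giving complete growth inhibition by unaided eye.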
# [1] = system: Staphylococcus epidermidis; assay: Antibacterial activity against Staphylococcus epidermidis after 18 to 22 hrs by broth microdilution method; type: functional; how it was run: as §1
# Staphylococcus hominis = assay: Antibacterial activity against Staphylococcus hominis after 18 to 22 hrs by broth microdilution method; type: functional; how it was run: as §1
# [2] = system: Staphylococcus haemolyticus; assay: Antibacterial activity against Staphylococcus haemolyticus after 18 to 22 hrs by broth microdilution method; type: functional; how it was run: as §1
# Enterococcus faecalis = assay: Antibacterial activity against Streptococcus faecalis after 18 to 22 hrs by broth microdilution method; type: functional; how it was run: as §1
# Escherichia coli = assay: Antibacterial activity against Escherichia coli after 18 to 22 hrs by broth microdilution method; type: functional; how it was run: as §1
# Klebsiella pneumoniae = assay: Antibacterial activity against Klebsiella pneumoniae after 18 to 22 hrs by broth microdilution method; type: functional; how it was run: as §1
# Klebsiella oxytoca = assay: Antibacterial activity against Klebsiella oxytoca after 18 to 22 hrs by broth microdilution method; type: functional; how it was run: as §1
# Enterobacter = assay: Antibacterial activity against Enterobacter after 18 to 22 hrs by broth microdilution method; type: functional; how it was run: as §1
# Klebsiella aerogenes = assay: Antibacterial activity against Enterobacter aerogenes after 18 to 22 hrs by broth microdilution method; type: functional; how it was run: as §1
# Citrobacter freundii = assay: Antibacterial activity against Citrobacter freundii after 18 to 22 hrs by broth microdilution method; type: functional; how it was run: as §1
# Proteus vulgaris = assay: Antibacterial activity against Proteus vulgaris after 18 to 22 hrs by broth microdilution method; type: functional; how it was run: as §1
# Candida albicans = assay: Antifungal activity against Candida albicans after 24 hrs by broth microdilution method; type: functional
# How it was run: (§2)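 Candida isolates from respiratory-tract specimens, tested by NCCLS broth microdilution in Sabouraud dextrose broth. Serial compound dilutions inoculated to 10³/mL, with fungus-only and medium-only controls. Incubated 24 h at 37 °C. MIC was the lowest concentration with complete visible growth inhibition.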
# [Candida] sake = Antifungal activity against Candida sake after 24 hrs by broth microdilution method; type: functional; conditions: Fermentozyma sake; how it was run: as §2
# Pichia kudriavzevii = assay: Antifungal activity against Candida krusei after 24 hrs by broth microdilution method; type: functional; how it was run: as §2
# Helicobacter pylori [3] = assay: Antibacterial activity against Helicobacter pylori ATCC 43504 clinical isolates after 72 hrs by agar dilution method; type: functional; conditions: ATCC 43504, 72 h
# How it was run: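 Agar dilution per NCCLS. Twenty clinical strains from duodenal ulcer or gastritis patients, with ATCC 43504 as control in each session, were subcultured twice on Columbia agar plus 10% horse serum and 0.25% yeast extract (72 h, 37 °C, 10% CO₂). Inoculum of 0.5 McFarland in Wilkins Chalgren broth, about 5 × 10⁵ CFU/spot by Steer's replicator. Plates held twofold compound dilutions down to 0.0039 µg/mL and were incubated 72 h at 37 °C, 10% CO₂. MIC was the lowest concentration inhibiting visible growth.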
# Helicobacter pylori [4] = assay: Antibacterial activity against metronidazole-resistant Helicobacter pylori NCTC 11637 after 72 hrs by agar dilution method; type: functional; conditions: NCTC 11637, 72 h
# How it was run: (§3)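 H. pylori clinical isolates (ATCC 43504 control each session) stored at -80 °C and subcultured twice on Columbia agar with 10% horse serum and 0.25% yeast extract. Suspensions of 0.5 McFarland were spotted by Steer's replicator at about 5 × 10⁵ CFU/spot onto agar with twofold compound dilutions. Plates were incubated 72 h at 37 °C in 10% CO₂. MIC was the lowest concentration without visible growth.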
# Helicobacter pylori [5] = assay: Antibacterial activity against metronidazole-resistant Helicobacter pylori isolate 1 after 72 hrs by agar dilution method; type: functional; conditions: isolate 1, 72 h; how it was run: as §3
# Helicobacter pylori [6] = assay: Antibacterial activity against metronidazole-resistant Helicobacter pylori isolate 8 after 72 hrs by agar dilution method; type: functional; conditions: isolate 8, 72 h; how it was run: as §3
# Helicobacter pylori [7] = assay: Antibacterial activity against metronidazole-resistant Helicobacter pylori isolate 18 after 72 hrs by agar dilution method; type: functional; conditions: isolate 18, 72 h; how it was run: as §3
# Helicobacter pylori [8] = assay: Antibacterial activity against metronidazole-resistant Helicobacter pylori isolate 20 after 72 hrs by agar dilution method; type: functional; conditions: isolate 20, 72 h; how it was run: as §3
# [9] = Cytotoxicity against human EAhy926 cells assessed as cell survival at 50 ug/mL after 24 hrs by trypan blue exclusion assay; type: cell-based, EA.hy 926; conditions: read-out: Survival
# How it was run: (§4)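 EAhy cells in DMEM (high glucose) with 10% FBS, at 1 × 10⁵/mL in exponential growth and 60–70% confluent, were exposed 24 h at 37 °C to compounds from DMSO stocks (final DMSO ≤0.5%). Controls were cells alone or with DMSO, and 1 mM sodium nitroprusside as positive control. Cells were scraped, mixed 1:1 with 0.4% Trypan blue and counted on a hemocytometer by two operators. Result given as % viable cells.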
# [10] = Cytotoxicity against human EAhy926 cells assessed as cell survival at 5 ug/mL after 24 hrs by trypan blue exclusion assay; type: cell-based, EA.hy 926; conditions: read-out: Survival; how it was run: as §4
# [11] = Cytotoxicity against human EAhy926 cells assessed as cell survival at 0.5 ug/mL after 24 hrs by trypan blue exclusion assay; type: cell-based, EA.hy 926; conditions: read-out: Survival; how it was run: as §4
# [12] = Cytotoxicity against human EAhy926 cells assessed as cell survival at 0.05 ug/mL after 24 hrs by trypan blue exclusion assay; type: cell-based, EA.hy 926; conditions: read-out: Survival; how it was run: as §4
# [13] = Cytotoxicity against human EAhy926 cells assessed as cell survival at 5 ug/mL after 24 hrs by MTT assay; type: cell-based, EA.hy 926; conditions: read-out: Survival
# [14] = Cytotoxicity against human EAhy926 cells assessed as cell survival at 0.5 ug/mL after 24 hrs by MTT assay; type: cell-based, EA.hy 926; conditions: read-out: Survival
# AGS [15] = assay: Antiinflammatory activity in human AGS cells assessed as inhibition of IL-8 production at 5 ug/mL after 24 hrs; type: functional, cell-based
# How it was run: (§5)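 AGS gastric adenocarcinoma cells were grown in F-12K with 10% FBS. They were seeded at 1 × 10⁵/mL for 24 h, preincubated 1 h with compound at 5 or 0.5 µg/mL, then exposed to H. pylori.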
# AGS [16] = assay: Antiinflammatory activity in human AGS cells assessed as inhibition of IL-8 production at 0.5 ug/mL after 24 hrs; type: functional, cell-based; how it was run: as §5
# AGS (Homo sapiens) = assay: Cytotoxicity against human AGS cells assessed as cell survival at 50 ug/mL after 24 hrs by MTT assay
SMILES,MIC (Staphylococcus aureus) [µg/mL],MIC [1] [µg/mL],MIC (Staphylococcus hominis) [µg/mL],MIC [2] [µg/mL],MIC (Enterococcus faecalis) [µg/mL],MIC (Escherichia coli) [µg/mL],MIC (Klebsiella pneumoniae) [µg/mL],MIC (Klebsiella oxytoca) [µg/mL],MIC (Enterobacter) [µg/mL],MIC (Klebsiella aerogenes) [µg/mL],MIC (Citrobacter freundii) [µg/mL],MIC (Proteus vulgaris) [µg/mL],MIC (Candida albicans) [µg/mL],MIC ([Candida] sake) [µg/mL],MIC (Pichia kudriavzevii) [µg/mL],MIC50 (Helicobacter pylori [3]) [µg/mL],MIC90 (Helicobacter pylori [3]) [µg/mL],MIC (Helicobacter pylori [4]) [µg/mL],MIC (Helicobacter pylori [5]) [µg/mL],MIC (Helicobacter pylori [6]) [µg/mL],further results
CCOC(=O)c1ccc(NC(=O)c2cc3cc(OC)ccc3oc2=O)cc1,> 128,> 128,> 128,> 128,> 128,> 128,> 128,> 128,> 128,> 128,> 128,> 128,> 128,> 128,> 128,4,8,4,8,4,"MIC (Helicobacter pylori [7]): 4 µg/mL; MIC (Helicobacter pylori [8]): 4 µg/mL; viability at 24 h, 50 ug/mL [9]: 36%; viability at 24 h, 5 ug/mL [10]: 42%; viability at 24 h, 0.5 ug/mL [11]: 67%; viability at 24 h, 0.05 ug/mL [12]: 72%; viability at 24 h, 5 ug/mL [13]: 58%; viability at 24 h, 0.5 ug/mL [14]: 98%; inhibition (AGS [15]): inactive; inhibition (AGS [16]): inactive; viability at 24 h, 50 ug/mL (AGS (Homo sapiens)): 41%"
O=C(O)c1ccc(NC(=O)c2cc3ccc(O)cc3oc2=O)cc1,> 128,> 128,> 128,> 128,> 128,> 128,> 128,> 128,> 128,> 128,> 128,> 128,> 128,> 128,> 128,8,16,8,8,4,"MIC (Helicobacter pylori [7]): 8 µg/mL; MIC (Helicobacter pylori [8]): 8 µg/mL; viability at 24 h, 50 ug/mL [9]: 82%; viability at 24 h, 5 ug/mL [10]: 92%; viability at 24 h, 0.5 ug/mL [11]: 93%; viability at 24 h, 0.05 ug/mL [12]: 98%; viability at 24 h, 5 ug/mL [13]: 99%; viability at 24 h, 0.5 ug/mL [14]: 99%; inhibition (AGS [15]): inactive; inhibition (AGS [16]): inactive; viability at 24 h, 50 ug/mL (AGS (Homo sapiens)): 77%"
COc1ccc2oc(=O)c(C(=O)Nc3ccc(C(=O)O)cc3)cc2c1,> 128,> 128,> 128,> 128,> 128,> 128,> 128,> 128,> 128,> 128,> 128,> 128,> 128,> 128,> 128,4,8,4,8,4,"MIC (Helicobacter pylori [7]): 4 µg/mL; MIC (Helicobacter pylori [8]): 4 µg/mL; viability at 24 h, 50 ug/mL [9]: 62%; viability at 24 h, 5 ug/mL [10]: 69%; viability at 24 h, 0.05 ug/mL [12]: 85%; viability at 24 h, 5 ug/mL [13]: 99%; viability at 24 h, 0.5 ug/mL [14]: 99%; inhibition (AGS [15]): inactive; inhibition (AGS [16]): inactive"
O=C(O)c1ccc(NC(=O)c2cc3cc(Br)cc(Cl)c3oc2=O)cc1,> 128,> 128,> 128,> 128,> 128,> 128,> 128,> 128,> 128,> 128,> 128,> 128,> 128,> 128,> 128,8,32,32,16,32,MIC (Helicobacter pylori [7]): 16 µg/mL; MIC (Helicobacter pylori [8]): 32 µg/mL; inhibition (AGS [15]): inactive; inhibition (AGS [16]): inactive
COc1ccc2cc(C(=O)Nc3ccc(C(=O)O)cc3)c(=O)oc2c1,> 128,> 128,> 128,> 128,> 128,> 128,> 128,> 128,> 128,> 128,> 128,> 128,> 128,> 128,> 128,> 128,> 128,> 128,> 128,> 128,MIC (Helicobacter pylori [7]): > 128 µg/mL; MIC (Helicobacter pylori [8]): > 128 µg/mL; inhibition (AGS [15]): inactive; inhibition (AGS [16]): inactive
CCOC(=O)c1ccc(NC(=O)c2cc3cc(Br)cc(Br)c3oc2=O)cc1,> 128,> 128,> 128,> 128,> 128,> 128,> 128,> 128,> 128,> 128,> 128,> 128,> 128,> 128,> 128,64,64,64,64,64,MIC (Helicobacter pylori [7]): 64 µg/mL; MIC (Helicobacter pylori [8]): 64 µg/mL; inhibition (AGS [15]): inactive; inhibition (AGS [16]): inactive
